SMILES strings stand for the structures.

The species entered for test [1] is Mus musculus. Kind of test: Compound was evaluated for IL 5 production inhibitio from mice splenocytes stimulated by anti-CD3 mAb. The format is functional. An outline of the steps: (§1)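 Th-2 clone D10.G4.1, restimulated with conalbumin (100 µg/mL) plus mitomycin C-treated AKR/J splenocytes as antigen-presenting cells, thawed and grown 3 days with Rat T-STIM. Cells at 4 × 10⁴/well, 3.5 h without T-STIM, drug 30 min (DMSO ≤0.1%). Stimulated with anti-CD3 mAb (final 1:100) for 16 h; IL-4 or IL-5 measured in supernatant. IC50 estimated over a concentration range.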

The species entered for test [2] is Mus musculus. Kind of test: Compound was evaluated for IL 4 production inhibition from mice splenocytes stimulated by anti-CD3 mAb. Format: functional. An outline of the steps: as §1
Test [3] has as its system Rattus norvegicus. Kind of test: Compound was evaluated in vivo for inhibition of Ovalbumin induced rhinitis in anesthetized rats after topical administration (nasal perfusion). Format: functional, organism-based. The essentials:
(§2)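 Male Brown Norway rats sensitized ip with OVA 0.5 mg/kg + Al(OH)₃ 7.5 mg/kg, used on day 20-21 under thiopental (50 mg/kg ip). Nasal cavity perfused with PBS; drug given by 30 min topical perfusion in PBS, iv 30 min or po 60 min before OVA challenge.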

The species entered for test [4] is Rattus norvegicus. The test can be described thus: Inhibition of tetraethylammonium chloride(TEA)-induced acetylcholine hyperactivity in rat tracheal segments by the compound. Format: functional. Conditions: Trachea. The essentials: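 Male Wistar rat tracheal rings in Krebs-Henseleit at 37 °C, 1 g preload, isotonic. Acetylcholine cumulative curves run alone, with TEA (10 mM, 30 min), and with drug (30 min before TEA) plus TEA. Percent inhibition of hyperreactivity taken from contraction at 100 µM acetylcholine, 3-5 preparations; screening at 30 µM, and IC50 by regression from 3-4 concentrations if inhibition exceeds 50%.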

For test [5], the species on record is Mus musculus. The test can be described thus: Compound was evaluated for IL 5 production inhibition from mice splenocytes stimulated by anti-CD3 mAb. Format: functional. An outline of the steps: as §1
The species named for test [6] is Mus musculus. Kind of test: Percent inhibition of anti-CD3 mAb stimulated interleukin-4 release from mice splenocytes by 10 uM compound. Format: functional.
The species entered for test [7] is Rattus norvegicus. Kind of test: Inhibition of histamine release in rat mast cells. Format: functional, cell-based.
Test [8] deals with Rattus norvegicus. The test can be described thus: Compound was evaluated in vivo for inhibition of Ovalbumin induced rhinitis in anesthetized rats 60 min after peroral administration. The format is functional. The note with it: po, 1 h, read-out: ID50 (the source's name). The essentials:
as §2

In test [9] the test system is Cavia porcellus. Kind of test: Inhibition of Late Phase Eosinophilia in Bronchoalveolar Lavage (BAL) of Guinea Pigs 4 hr after intraperitoneal administration at a dose 5 mg/kg. The format is functional. The note with it: ip. The essentials: (§3)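 Male Dunkin-Hartley guinea pigs sensitized ip with OVA 20 µg + Al(OH)₃ 20 mg on two consecutive days; 14 days later mepyramine 10 mg/kg ip given before aerosol OVA challenge (5 mg/mL nebulized). Drug given ip or by oral gavage 2 h before or 4 h after challenge.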

For test [10], the system named is Cavia porcellus. Kind of test: Inhibition of Late Phase Eosinophilia in Bronchoalveolar Lavage (BAL) of Guinea Pigs 2 hr after peroral administration at a dose of 30 mg/kg. Conditions: route oral. Format: functional. The essentials: as §3
The species entered for test [11] is Mus musculus. The test can be described thus: Percent inhibition of anti-CD3 mAb stimulated interleukin-5 release from […] by 10 uM. Format: functional. The essentials:
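D10.G4.1 Th-2 cells (4 × 10⁴/well) in medium without Rat T-STIM for 3.5 h, then exposed to drug at 10 µM for 30 min and stimulated with anti-CD3 mAb (final 1:100) for 16 h. IL-4 or IL-5 content of the supernatant is read against solvent control. Mean of three experiments, each run in duplicate.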

In test [12] the test system is Rattus norvegicus. Kind of test: Compound was evaluated in vivo for inhibition of Ovalbumin induced rhinitis in anesthetized rats 30 min after intravenous administration. The format is functional. The note with it: 0.5 h, read-out: ID50 (the source's name). The essentials: as §2
For test [13], the system named is Cavia porcellus. Kind of test: Inhibition of Late Phase Eosinophilia in Bronchoalveolar Lavage (BAL) of Guinea Pigs 4 hr after peroral administration at a dose of 30 mg/kg. The format is functional. The note with it: route oral. The essentials: as §3
For test [14], the system named is Cavia porcellus. The test can be described thus: Inhibition of Late Phase Eosinophilia in Bronchoalveolar Lavage (BAL) of Guinea Pigs 2 hr after intraperitoneal administration at a dose of 10 mg/kg. Conditions: ip. Format: functional. The essentials:
as §3

For test [15], the species on record is Cavia porcellus. Kind of test: Inhibition of Carbachol-induced contraction of guinea pig trachea by the compound at a concentration of 100 uM. The format is functional. An outline of the steps:
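Guinea pig tracheal spirals in Tyrode solution at 37 °C, carbogen, isotonic 2 g preload. Contracted with carbachol 0.164 µM until stable; after isoprenaline relaxation and washout, carbachol re-applied and test compound added cumulatively. Relaxation calculated as a percentage at each concentration.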

The IC50 is the midpoint of a concentration-inhibition curve. A higher IC50 goes with a need for much substance. Take `CC(C)(C)c1ccc(C(O)CCCN2CCC(C(O)(c3ccccc3)c3ccccc3)CC2)cc1` (stereo unspecified) [TERFENADINE]: the 50% inhibitory concentration (IC50) worked out at 3960 nM in the test listed under Mus musculus [1] and 4950 nM in the test filed under Mus musculus [2].
For `c1ccc(CN(CC2=NCCN2)c2ccccc2)cc1` [ANTAZOLINE], in the test with Rattus norvegicus [3], the half-maximal inhibitory concentration (IC50) was 1260 nM.
`COc1ccc(CCN(C)CCCC(C#N)(c2ccc(OC)c(OC)c2)C(C)C)cc1OC` (stereo unspecified) [VERAPAMIL] gave a half-maximal inhibitory concentration (IC50) in the test listed under Rattus norvegicus [4] of 1300 nM.
Regarding `C[C@@H]1C[C@H]2[C@@H]3CCC4=CC(=O)C=C[C@]4(C)[C@@]3(F)[C@@H](O)C[C@]2(C)[C@@]1(O)C(=O)CO` [DEXAMETHASONE], the IC50 in the test listed under Mus musculus [1] was found to be 3.5 nM; in the test listed under Mus musculus [2], 4.7 nM.
A word on the inhibition: it is how much of the control response was suppressed. A lower inhibition goes with a response near the control. By inhibition in vivo is commonly meant the share of the control response that was lost under treatment. Lower therefore signals little suppression. As to `O=C(Cc1cn(Cc2ccc(F)cc2)c2ccccc12)Nc1ccncc1`, the 50% inhibitory concentration (IC50) is 1500 nM in the test listed under Mus musculus [5]; 16 nM in the test listed under Rattus norvegicus [7]; 21 nM in the test listed under Rattus norvegicus [4]; 8000 nM in the test listed under Mus musculus [2]; 250 nM with Rattus norvegicus [3]. Further, the inhibition at 10 µM in the test listed under Mus musculus [6] came out at 63%; in the test filed under Mus musculus [11] it was 100%. Also, the ED50 in the test with Rattus norvegicus [8] was found to be 0.46 mg/kg; with Rattus norvegicus [12] it was 0.005 mg/kg. In addition, the inhibition in vivo at 5 mg/kg in the test on Cavia porcellus [9] worked out at 41%. The inhibition in vivo at 30 mg/kg in the test with Cavia porcellus [10] is 35%; in the test on Cavia porcellus [13], 28%. Also, in the test with Cavia porcellus [14], at 10 mg/kg the inhibition in vivo was 59%. For the same compound, the inhibition at 100 µM in the test listed under Cavia porcellus [15] was 36%.
In turn, `COc1ccc(CN(CCN(C)C)c2ccccn2)cc1` [PYRILAMINE] showed a concentration for half-maximal inhibition (IC50) with Rattus norvegicus [3] of 7410 nM.

For the origin of these results see ChEMBL document CHEMBL1132585, “New N-(pyridin-4-yl)-(indol-3-yl)acetamides and propanamides as antiallergic agents” (J Med Chem, 1999).
